Format in all cases: functional, cell-based
Test [1] relates to A549. In words: Cytotoxicity against human A549 cells by MTT assay. The gist of the method:
(§1)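 Human tumour lines (A549 lung adenocarcinoma, BGC-823 stomach cancer, Bel 7402 hepatoma, HCT-8 colon cancer, HeLa) were exposed to the compounds and viability was read by MTT. Potency was expressed as IC50 in μg/mL.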

Test [2] relates to BGC-823. As to the kind of experiment: Cytotoxicity against human BGC823 cells by MTT assay. In a few lines: as §1
The subject of test [3] is Bel-7402. As to the kind of experiment: Cytotoxicity against human Bel7402 cells by MTT assay. In a few lines: as §1
Test [4] deals with HCT-8. In words: Cytotoxicity against human HCT8 cells by MTT assay. In a few lines:
as §1

The subject of test [5] is HeLa. In words: Cytotoxicity against human HeLa cells by MTT assay. In a few lines: as §1

Converted amounts (≈) assume the structure as drawn. Bounds are passed on as bounds.

Consider `Cc1ccc(C(C)(O)C/C=C/C(C)(C)O)cc1` (stereo not given), for which the IC50 in test [1], in test [2], in test [3], in test [4] and in test [5] was greater than 10 µg/mL throughout.

In the case of `C=C1[C@](C)(O)CC[C@@]1(C)c1ccc(C)cc1O`, the IC50 in test [1], in test [2], in test [3], in test [4] and in test [5] was greater than 10 µg/mL each time.

For `Cc1cc2c(cc1O)C[C@]1(CC[C@@H]3C[C@@]31C)O2`, the IC50 in test [1], in test [2], in test [3], in test [4] and in test [5] was greater than 10 µg/mL in each case.

Regarding `Cc1ccc([C@]2(C)CC[C@H](C(C)(C)O)O2)cc1`, the half-inhibitory concentration (IC50) in test [1], in test [2], in test [3], in test [4] and in test [5] was greater than 10 µg/mL each time.

Turning to `Cc1cc(O)c([C@]2(C)CC[C@@H]3C[C@@]32C)cc1-c1cc([C@]2(C)CC[C@@H]3C[C@@]32C)c(O)cc1C` [LAUREBIPHENYL], the IC50 in test [1] stood at 1.68 µg/mL (≈ 3.9 µM); in test [2], 1.22 µg/mL (≈ 2.83 µM); in test [3] it was 1.91 µg/mL (≈ 4.44 µM); in test [4], 1.77 µg/mL (≈ 4.11 µM); in test [5], 1.61 µg/mL (≈ 3.74 µM).

`Cc1ccc([C@]2(C)CC[C@@H]3C[C@@]32C)cc1O`: the IC50 in test [1], in test [2], in test [3], in test [4] and in test [5] was greater than 10 µg/mL in each case.

On to `C=C1[C@](C)(O)CC[C@@]1(C)c1ccc(C)c(O)c1`, for which the IC50 in test [1], in test [2], in test [3], in test [4] and in test [5] was greater than 10 µg/mL throughout.

As for `Cc1ccc([C@]2(C)CC[C@@H](C(C)(C)O)O2)cc1`, the 50% inhibitory concentration (IC50) in test [1], in test [2], in test [3], in test [4] and in test [5] was greater than 10 µg/mL throughout.

On to `Cc1cc2c(cc1Br)[C@]1(C)CC[C@H](C)[C@]1(C)O2` [APLYSIN], for which the IC50 in test [1], in test [2], in test [3], in test [4] and in test [5] was greater than 10 µg/mL in each case.

In the case of `C=C1[C@]2(C)CC[C@@]1(C)c1cc(Br)c(C)cc1O2`, the IC50 in test [1], in test [2], in test [3], in test [4] and in test [5] was greater than 10 µg/mL throughout.

With `Cc1cc2c(cc1Br)[C@]1(C)CC[C@H](C)[C@]1(CO)O2` [APLYSINOL], the IC50 in test [1], in test [2], in test [3], in test [4] and in test [5] was greater than 10 µg/mL in each case.

On to `CC(C)=CCCC(C)(O)c1ccc(C)cc1` (stereo not given) [GOSSONOROL], for which the concentration for half-maximal inhibition (IC50) in test [1], in test [2], in test [3], in test [4] and in test [5] was greater than 10 µg/mL throughout.

For the compound `C=C1[C@](C)(O)CC[C@@]1(C)c1ccc(C)cc1`, the IC50 in test [1], in test [2], in test [3], in test [4] and in test [5] was greater than 10 µg/mL in each case.

`CC1(C)[C@]23C[C@H](Br)[C@@](C)(Cl)C[C@@H]2O[C@]1(Br)[C@H](O)[C@H]1O[C@]13C` [JOHNSTONOL]: the IC50 in test [1], in test [2], in test [3], in test [4] and in test [5] was greater than 10 µg/mL each time.
